In paper PMC8163515 (Bioorganic chemistry, 2020):
In brackets after ≈: the same amount, converted by molar mass. Entries after “also recorded” stand apart in the source; their conditions may differ.

Assays:
[1] = target: T1, human recombinant ATX (Homo sapiens, UniProt Q13822); assay: ATX inhibition, hydrolysis of nucleotide substrate pNP-TMP; type: biochemical; conditions: 1 mM pNP-TMP, 4 nM human rATX
Procedure, shortened: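 Purified FLAG-tagged human ATX from the Sf9 baculovirus system was run with nucleotide substrate pNP-TMP in triplicate wells. Absorbance at 405 nm read every 2 min for 1 h; triplicate means recorded and percent activity derived from the 1 h point.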

[2] = log P; type: physicochemical
[3] = target: T1, human recombinant ATX; assay: ATX inhibition, hydrolysis of FRET substrate FS-3; type: biochemical; conditions: for Mechanism: FS-3 0 to 10 μM, inhibitor at 0, 0.5 × IC50 or 2 × IC50
Procedure, shortened: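 Human ATX, C-terminal FLAG-tagged, expressed in Sf9 cells by baculovirus and purified on anti-FLAG beads. Fluorescence (485/528 nm) read every 2 min for 1 h. Percent activity taken at 1 h; IC50 (±SD) interpolated from a variable-slope Hill fit.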

[4] = target: LPAR1 (Homo sapiens, UniProt Q92633); assay: LPA1 receptor antagonism, calcium mobilization in LPA1 RH7777 cells; type: cell-based; conditions: for LPAR1 inhibitory activity: result in words
Sequence of LPAR1 (Q92633 whole entry, species assumed): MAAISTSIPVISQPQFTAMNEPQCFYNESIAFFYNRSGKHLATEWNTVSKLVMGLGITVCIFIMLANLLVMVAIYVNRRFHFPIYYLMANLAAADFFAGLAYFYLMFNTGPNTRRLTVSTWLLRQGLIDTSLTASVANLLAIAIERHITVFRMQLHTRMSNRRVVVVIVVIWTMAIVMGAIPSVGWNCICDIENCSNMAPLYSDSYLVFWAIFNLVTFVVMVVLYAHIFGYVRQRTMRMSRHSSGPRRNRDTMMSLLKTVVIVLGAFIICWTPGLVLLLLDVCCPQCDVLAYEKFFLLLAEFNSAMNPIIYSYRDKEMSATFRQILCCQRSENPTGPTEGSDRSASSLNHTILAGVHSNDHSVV
Procedure, shortened: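 Stably LPA1-overexpressing rat hepatoma RH7777 cells, kept in DMEM, 10% FBS, 2 mM L-glutamine, 250 μg/mL G418, 37 °C, 5% CO2. Plated at 5 × 10^4 cells/well on poly-L-lysine overnight, serum-deprived 4 h in Krebs buffer (pH 7.4), loaded 30 min with 4.5 μg/mL Fura-2AM. Compound dose range tested with and without LPA 18:1 at its EC50 concentration. Fluorescence 340/510 and 380/510 nm every 3.42 s for 70 s. Triplicate mean ratios normalized to LPA Emax; IC50 from variable-slope fit.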

[5] = Water solubility; type: physicochemical
[6] = IC50 (nM ± SD) vs FS-3, 1 μM FS-3, 4 nM human rATX, 1 h
[7] = Experimental pIC50, -log IC50, ATX enzyme inhibition
[8] = IC50 (nM) ATX enzyme, QSAR data set, compounds of this study

| pNP-TMP inhibition [1] | logP [2] | Mechanism [3] | IC50 [3, 6] [nM] | solubility [5] [µg/mL] | IC50 [3, 7] [nM] | IC50 [3, 8] [nM] | IC50 [4] [nM] | Compound | LPAR1 inhibitory activity [4] |
| --- | --- | --- | --- | --- | --- | --- | --- | --- | --- |
| none | 3.2 | Competitive | 220 ± 14.7 | > 100 |  |  |  | CS(=O)(=O)N(c1cc(C(=O)Nc2cc(F)c(F)c(F)c2)c(Cl)cc1Cl)C1CCOCC1 [Compound 10, 2,4-dichloro-5-(N-(tetrahydro-2H-pyran-4-yl)-methylsulfonamido)-N-(3,4,5-trifluorophenyl)-benzamide] | neither compound 10 nor compound 11 showed any LPAR1 inhibitory activity; also recorded: no LPAR1 inhibitory activity |
| none | 3.68 | Competitive | 219 ± 25.2 | > 100 | 219 | 219 |  | CS(=O)(=O)N(c1cc(C(=O)Nc2cc(F)c(Cl)c(F)c2)c(Cl)cc1Cl)C1CCOCC1 [Compound 11, 2,4-dichloro-N-(4-chloro-3,5-difluorophenyl)-5-(N-(tetrahydro-2H-pyran-4-yl)-methylsulfonamido)-benzamide] | neither compound 10 nor compound 11 showed any LPAR1 inhibitory activity; also recorded: no LPAR1 inhibitory activity |
| none | 2.91 |  | > 1000 | 50 (≈ 127 µM) |  | ≥ 1000 | > 1000 | N#CC(c1ccc(F)c(C(=O)Nc2cc(F)c(F)c(F)c2)c1)N1CCOCC1 (stereo not drawn) [Compound 14, 5-(cyano(morpholino)methyl)-2-fluoro-N-(3,4,5-trifluorophenyl)-benzamide] |  |
| none | 2.44 |  | > 1000 | > 100 | > 1000 | ≥ 1000 | > 1000 | O=C(Nc1cc(F)c(F)c(F)c1)c1cc(C(C(=O)O)N2CCOCC2)ccc1F (stereo not drawn) [Compound 15, 2-(4-fluoro-3-((3,4,5-trifluorophenyl)-carbamoyl)-phenyl)-2-morpholinoacetic acid] |  |
